XBP1 UPR activ – activators of adaptive XBP1 UPR arm, primary screen, cell-based, CHO-XBP1 luciferase reporter, luminescence, uHTS | IRE1-XBP1 UPR activation; percent of tunicamycin response, DMSO as zero | activation, % at 20 µM | 0.33% of 330,000 active;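 active means versus positive control, 20 µM dose yields 30% or more activation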
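Test system: CHO-XBP1 luciferase reporter cells | Buffer or medium: Serum-containing F12 medium, 10% FBS | Schedule: 6 h compound exposure at 37 °C, 5% CO2 | Detection: Steady-Glo luciferase glow luminescence, 10 min after reagent addition | Read-out basis: Activation, % of tunicamycin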
ABHD5 PLIN5 PPI – ABHD5-PLIN5 interaction inhibitors, primary screen, cell lysate, split luciferase complementation, luminescence; Perilipin-5 (Homo sapiens) + 1-acylglycerol-3-phosphate O-acyltransferase ABHD5 (Homo …; Split G. princeps luciferase complementation, 4 h; inhibition, % at 4 µM; 0.78% of 360,000 active; AID 602281, 2012;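 active means inhibition above the mean inhibition across every tested compound plus 3 SD, cut at about 22% in these data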
Mdm2-MdmX inh – inhibitors of human Mdm2-MdmX association, primary screen, cell-based, luminescence, split luciferase, SaOS-2, uHTS | SaOS-2 split-luciferase Mdm2/MdmX complementation | Protein Mdm4 (Homo sapiens) + E3 ubiquitin-protein ligase Mdm2 (Homo sapiens), … | 3% of 330,000 active | inhibition, % at 8 µM | AID 485346, 2010;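 active means inhibition of at least 50% at 8 µM in the primary screen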
Target sequence (O15151 whole entry, looked up): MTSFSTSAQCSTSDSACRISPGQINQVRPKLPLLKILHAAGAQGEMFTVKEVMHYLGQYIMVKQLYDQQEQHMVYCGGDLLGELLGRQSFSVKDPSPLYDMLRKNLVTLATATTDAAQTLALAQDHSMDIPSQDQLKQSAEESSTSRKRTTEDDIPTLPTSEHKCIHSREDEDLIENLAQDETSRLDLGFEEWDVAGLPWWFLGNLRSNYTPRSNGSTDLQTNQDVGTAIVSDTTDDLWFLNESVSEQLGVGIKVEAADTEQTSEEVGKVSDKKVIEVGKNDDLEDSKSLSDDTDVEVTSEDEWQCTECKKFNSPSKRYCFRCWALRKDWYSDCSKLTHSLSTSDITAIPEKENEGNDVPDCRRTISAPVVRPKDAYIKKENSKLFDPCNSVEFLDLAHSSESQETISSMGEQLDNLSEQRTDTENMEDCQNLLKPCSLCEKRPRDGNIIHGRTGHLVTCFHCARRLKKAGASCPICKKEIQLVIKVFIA
Target sequence (Q00987 whole entry, looked up): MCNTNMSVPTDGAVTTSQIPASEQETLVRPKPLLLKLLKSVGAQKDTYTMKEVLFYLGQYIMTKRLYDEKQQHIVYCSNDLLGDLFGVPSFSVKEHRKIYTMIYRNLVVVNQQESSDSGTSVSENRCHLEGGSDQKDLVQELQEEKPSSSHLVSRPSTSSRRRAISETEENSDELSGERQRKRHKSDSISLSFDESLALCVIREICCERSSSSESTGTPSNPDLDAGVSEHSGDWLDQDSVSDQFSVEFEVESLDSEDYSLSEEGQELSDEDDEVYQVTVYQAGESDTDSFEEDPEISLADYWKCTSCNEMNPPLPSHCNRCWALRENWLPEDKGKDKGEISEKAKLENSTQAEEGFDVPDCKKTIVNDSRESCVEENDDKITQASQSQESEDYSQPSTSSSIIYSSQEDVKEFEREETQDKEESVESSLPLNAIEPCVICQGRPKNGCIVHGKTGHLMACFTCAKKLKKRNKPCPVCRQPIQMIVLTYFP
CHOP UPR activ – activators of apoptotic CHOP UPR arm, primary screen, cell-based, CHO-CHOP luciferase reporter, luminescence, uHTS; UPR activation; percent of tunicamycin response over DMSO baseline; 0.34% of 330,000 active; activation, % at 10 µM;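 active means at 10 µM dose, activation of 40% or more, normalized to positive control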
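assay system = CHO CHOP reporter cells | amount = 500 CHO-CHOP cells per well | buffer or medium = F12 with 10% FBS | incubation = 16-18 h cell attachment, then 6 h compound exposure, 37 °C | detection = luminescence read with Steady-Glo | read-out = percent activation relative to tunicamycin control | controls = tunicamycin high control, DMSO low control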
Exocytosis inh – LAMP-1 surface exposure blockers, TALL-104 cells – cell-based, flow cytometry, MLPCN library, primary screen. TALL-104 LAMP-1 surface exposure; cells stimulated with thapsigargin and PMA. inhibition, % at 10 µM. 0.66% of 360,000 active. AID 651702, 2012;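 active means inhibition above about 55%, limit read from the data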
Mdm2 MdmX conf – Mdm2-MdmX complex disruptors, retested hits, confirmation, luminescence, single concentration. shares compounds with Mdm2-MdmX inh. Mdm2-MdmX binding, luminescent assay. inhibition, % at 8 µM. 55% of 10,000 active. AID 489028, 2010; in the data active means inhibition above about 40%
Full FLuc ctr – full-length luciferase signal inhibition, confirmation, counter-screen for Mdm2/MdmX interaction inhibitor project, cell-based, single concentration, SaOS-2; SaOS-2 full-length luciferase counterscreen, luminescence; inhibition, % at 8 µM; AID 504607, 2011; shares compounds with Mdm2-MdmX inh; 77% of 6,200 active;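 active means mean inhibition at 8 µM reaching about 37%, which flags the compound as non-specific, limit read from the data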;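 further: p53-null SaOS-2 cells with luciferase driven by a doxycycline-inducible promoter; compound on cells about two nights before reading with doxycycline added after day one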
A number is an active result; - = inactive; ? = inconclusive; . = no result shown. Compounds with a hit are over-represented: about 4% of the library has one in this group of screens.

SMILES | XBP1 UPR activ | ABHD5 PLIN5 PPI | Mdm2-MdmX inh | CHOP UPR activ | Exocytosis inh | Mdm2 MdmX conf | Full FLuc ctr
COc1ccc2c(c1)c(CC(=O)Nc1nnc(C3CC3)s1)c(C)n2C(=O)c1ccc(Cl)cc1 | - | - | 83 | - | - | 80 | 65
COc1ccc(CCN2CCCC(CN(C)C(=O)c3cc(C)oc3C)C2)cc1 (centres undefined) | - | - | - | - | - | . | .
O=C(O)C1C(c2ccccc2)C(C(=O)OCc2ccco2)C1c1ccccc1 (centres undefined) | - | - | - | - | - | . | .
Cc1cc(C)c(OCC(=O)Nc2ccc3c(c2)OCO3)cc1C | - | - | - | - | - | . | .
Cc1sc(NC(=O)CCl)c(C(=O)c2ccccc2)c1C | - | - | 54.3 | - | - | - | .
O=C(NC1CCCCC1)c1n[nH]c2c1CCCCC2 | - | - | 71 | - | - | 69 | 65
CN1CCN(CCOC2Cc3ccccc3Sc3ccc(Cl)cc32)CC1 (centres undefined) | - | - | 60 | - | - | - | .
O=C1NC[C@@H](c2ccccc2)OC(=O)[C@@H](Cc2ccc(F)cc2)CC/C=C/C[C@H]1CC(=O)N(CCO)Cc1ccccc1 | - | - | 62.5 | - | - | 46.9 | 53.2
Cc1cc(C(F)(F)Cl)n2ncc(-c3ccccn3)c2n1 | - | - | - | - | - | . | .
CCN1C(=O)c2cccc3c(NC(=O)c4ccc(OC)c(OC)c4)ccc1c23 | - | - | 54 | - | - | - | .
C=CCn1cnc2c(c1=O)c1nc3ccccc3nc1n2/N=C/c1cccc(OC)c1OC | - | - | 59.3 | - | - | - | .
COc1cc(-c2nnc(COc3ccc4cc(Br)ccc4c3)o2)cc(OC)c1OC | - | - | 60.5 | - | - | - | .
COc1ccc(OC)c(NC(=O)c2cnc3n(c2=O)CCS3)c1 | - | - | - | - | - | . | .
C/C(=N\NC(=O)c1c(Cl)cnn1C)c1cccc(NC(=O)c2ccc(C)cc2)c1 | - | - | - | - | - | . | .
O=[N+]([O-])c1ccc(CSc2nnc(SCc3ccccc3)s2)cc1 | - | - | - | - | - | . | .
Cc1cc(C)c2nc(SCC(=O)Nc3cc(C)on3)c(C)cc2c1 | - | - | - | - | - | . | .
O=C1NC[C@H](c2ccccc2)OC(=O)[C@H](Cc2ccc(F)cc2)C/C=C\C[C@H]1CC(=O)N(CCO)Cc1ccccc1 | - | - | 80.5 | - | - | 62.9 | 46.6
CCN1C(=O)c2cccc3c(NC(=O)c4ccccc4)ccc1c23 | - | - | - | - | - | . | .
Cc1ccc(NC(=O)c2nc[nH]c2C(=O)NCCN(CCNC(=O)c2[nH]cnc2C(=O)Nc2ccc(C)cc2)CCNC(=O)c2[nH]cnc2C(=O)Nc2ccc(C)cc2)cc1 | - | - | 90.4 | - | - | 76.0 | 38.2
O=C(COC(=O)c1cnccn1)NCCc1ccccc1 | - | - | - | - | - | . | .
CC1=C(C(=O)N2CCCCCC2)CC(CC(=O)NC2CCCCC2)C(=O)N1Cc1ccc(F)cc1 (centres undefined) | . | - | . | . | - | . | .
O=C(Nc1cccc(-c2nc3ccccc3o2)c1)c1ccc(N2C(=O)C3C4C=CC(C4)C3C2=O)cc1 (centres undefined) | - | - | 59 | - | ? | - | .
CC(=O)c1ccc(S(=O)(=O)Nc2cccc(-c3ccc4nncn4n3)c2)cc1 | - | - | - | - | - | . | .
COc1ccccc1/C=C1\C(=O)Nc2ccccc21 | - | - | - | - | - | . | .
CCOC(=O)N1CCC(NC(=O)C2CCN(Cc3nc(-c4ccc(CC)cc4)oc3C)CC2)CC1 | . | - | . | . | - | . | .

Screens as filed in PubChem.
